Reference: ChEMBL document CHEMBL2150886, “Synthesis of [3β-acetoxy-urs-12-en-28-oyl]-1-monoglyceride and investigation on its anti tumor effects against BGC-823” (Bioorg Med Chem, 2011)
Active and inactive are the calls of the source. No cut-off for these calls is given here.

Experiments:
BGC-823 [1] = assay: Induction of apoptosis in human BGC823 cells assessed as late apoptotic cell population at 30 uM by annexinV/propidium iodide staining (reference value: 2.1%); assay type: functional
BGC-823 [2] = assay: Induction of apoptosis in human BGC823 cells assessed as early apoptotic cell population at 10 uM by annexinV/propidium iodide staining (reference value: 1.9%); assay type: functional
BGC-823 [3] = assay: Cell cycle arrest in human BGC823 cells assessed as accumulation of cells at subG0/G1 phase at 20 uM incubated for 48 hrs by propidium iodide staining based flow cytometry (Rvb= 0.66%); assay type: functional
Procedure, shortened: (§1)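 BGC-823 cells were exposed to 20 µM for 24, 48 or 72 h, or to 10, 20 or 40 µM for 48 h. About 10⁶ cells were harvested and stained with propidium iodide using a cell cycle kit, then analysed by flow cytometry. Percentages were read for sub-G0/G1, G0/G1, S and G2/M. Each experiment was run at least three times; mean ± SD.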

Mus musculus [4] = assay: Toxicity in human BGC823 cells xenografted nude mouse assessed as body weight changes at 6 mg/kg, iv treated 4 times on day 1, 4, 7 and 10 post tumor implant (reference value: 20.54 +/- 1.45 grams); assay type: organism-based, BGC-823; set-up: dose 6 mg/kg, route intravenous; settings: in vivo
Procedure, shortened: (§2)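 Nude mice (male, 5 weeks, 18–22 g) carried subcutaneous BGC-823 xenografts from 1 × 10⁷ cells. Dosing started at about 200 mm³ tumour volume, with eight mice per group. Each dose was 0.2 mL given iv; the saline control received 0.9% saline. Body weight was recorded on days 1, 4, 7, 10, 13 and 16 of treatment and reported as mean ± SD, n = 8.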

Mus musculus [5] = assay: Toxicity in human BGC823 cells xenografted nude mouse assessed as body weight changes at 30 mg/kg, iv treated 3 times on day 1, day 4 and day 7 post tumor implant (reference value: 20.79 +/- 1.29 grams); assay type: organism-based, BGC-823; set-up: dose 30 mg/kg, route intravenous; settings: in vivo; procedure, shortened: as §2
HepG2 = assay: Cytotoxicity against human HepG2 cells incubated for 48 hrs by MTT assay; assay type: functional, cell-based; settings: HepG2, 48 h
Procedure, shortened: (§3)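 Cells were grown in RPMI-1640 with 10% heat-inactivated FCS at 37 °C under 5% CO₂, seeded at 5 × 10³ per well and left 24 h. Compounds in DMSO were diluted in medium to 0.5% final DMSO; controls received 0.5% DMSO. Exposure was 24–72 h, followed by MTT for 4 h, formazan dissolved in DMSO, and A570. Six wells per sample; IC₅₀ taken at 50% inhibition; ≥3 repeats.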

Mus musculus [6] = assay: Toxicity in human BGC823 cells xenografted nude mouse assessed as body weight changes at 30 mg/kg, iv treated on day 1 post tumor implant (reference value: 19.69 +/- 1.21 grams); assay type: organism-based, BGC-823; set-up: dose 30 mg/kg, route intravenous; settings: in vivo; procedure, shortened: as §2
BGC-823 [7] = assay: Induction of apoptosis in human BGC823 cells assessed as necrotic damaged cell population at 10 uM by annexinV/propidium iodide staining (reference value: 0.5%; assay type: functional
BGC-823 [8] = assay: Induction of apoptosis in human BGC823 cells assessed as increase in caspase 3 activity at 10 uM incubated for 48 hrs relative to untreated control; assay type: functional
Procedure, shortened: (§4)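 BGC-823 cells were exposed to 0, 10 or 20 µM for 48 h, detached with trypsin/EDTA and washed in cold PBS. About 10⁶ cells were lysed, and the lysate was incubated 1 h with Ac-DEVD-pNA, with cleavage read at 405 nm. Activity was normalised to Bradford protein and expressed relative to the untreated control. Mean ± SD of three independent experiments.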

BGC-823 [9] = assay: Induction of apoptosis in human BGC823 cells assessed as viable cell population at 10 uM by annexinV/propidium iodide staining (reference value: 95.5%); assay type: functional
BGC-823 [10] = assay: Induction of apoptosis in human BGC823 cells assessed as increase in caspase 3 activity at 10 to 20 uM incubated for 48 hrs; assay type: functional, cell-based; procedure, shortened: as §4
BGC-823 [11] = assay: Reduction in survivin protein expression in human BGC823 cells incubated for 48 hrs by Western blotting; assay type: functional, cell-based
Procedure, shortened: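 BGC-823 cells were treated with 10, 20 or 40 µM for 48 h, detached with trypsin/EDTA, and more than 10⁶ cells were lysed. Protein was quantified by Bradford, and 150–200 µg per lane was run on 12.5% SDS-PAGE and transferred to PVDF. Antibodies: Survivin 1:1000, Bcl-2 1:200, β-actin 1:1000; HRP secondary 1 h; ECL detection. Expression was quantified relative to control.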

Mus musculus [12] = assay: Toxicity in human BGC823 cells xenografted nude mouse assessed as body weight changes at 6 mg/kg, iv treated 2 times on day 1 and day 4 post tumor implant (reference value: 20.58 +/- 1.35 grams); assay type: organism-based, BGC-823; set-up: dose 6 mg/kg, route intravenous; settings: in vivo; procedure, shortened: as §2
BGC-823 [13] = assay: Induction of apoptosis in human BGC823 cells assessed as necrotic damaged cell population at 30 uM by annexinV/propidium iodide staining (reference value: 0.5%; assay type: functional
BGC-823 [14] = assay: Cell cycle arrest in human BGC823 cells assessed as accumulation of cells at subG0/G1 phase at 40 uM incubated for 24 to 72 hrs by propidium iodide staining based flow cytometry (Rvb= 0.66%); assay type: functional
Mus musculus [15] = assay: Toxicity in human BGC823 cells xenografted nude mouse assessed as body weight changes at 6 mg/kg, iv treated 3 times on day 1, day 4 and day 7 post tumor implant (reference value: 20.79 +/- 1.29 grams); assay type: organism-based, BGC-823; set-up: dose 6 mg/kg, route intravenous; settings: in vivo; procedure, shortened: as §2
BGC-823 [16] = assay: Induction of cell shrinkage in human BGC823 cells at 30 uM incubated for 48 hrs by MTT assay; assay type: functional, cell-based
BGC-823 [17] = assay: Cell cycle arrest in human BGC823 cells assessed as accumulation of cells at subG0/G1 phase at 20 uM incubated for 72 hrs by propidium iodide staining based flow cytometry (Rvb= 0.66%); assay type: functional; procedure, shortened: as §1
BGC-823 [18] = assay: Cell cycle arrest in human BGC823 cells assessed as accumulation of cells at subG0/G1 phase at 40 uM incubated by propidium iodide staining based flow cytometry (Rvb= 0.66%); assay type: functional; settings: TDE = time-dependent effect; procedure, shortened: as §1
Mus musculus [19] = assay: Toxicity in human BGC823 cells xenografted nude mouse assessed as body weight changes at 30 mg/kg, iv treated 4 times on day 1, 4, 7 and 10 post tumor implant (reference value: 20.54 +/- 1.45 grams); assay type: organism-based, BGC-823; set-up: dose 30 mg/kg, route intravenous; settings: in vivo; procedure, shortened: as §2
Mus musculus [20] = assay: Toxicity in human BGC823 cells xenografted nude mouse assessed as body weight changes at 30 mg/kg, iv treated 2 times on day 1 and day 4 post tumor implant (reference value: 20.58 +/- 1.35 grams); assay type: organism-based, BGC-823; set-up: dose 30 mg/kg, route intravenous; settings: in vivo; procedure, shortened: as §2
HT-29 = assay: Cytotoxicity against human HT-29 cells incubated for 48 hrs by MTT assay; assay type: functional, cell-based; settings: HT-29, 48 h; procedure, shortened: as §3
BGC-823 [21] = assay: Cytotoxicity against human BGC823 cells by MTT assay; assay type: functional, cell-based; procedure, shortened: as §3
BGC-823 [22] = assay: Induction of apoptosis in human BGC823 cells assessed as viable cell population at 40 uM by annexinV/propidium iodide staining (reference value: 95.5%); assay type: functional
BGC-823 [23] = assay: Induction of apoptosis in human BGC823 cells assessed as viable cell population at 30 uM by annexinV/propidium iodide staining (reference value: 95.5%); assay type: functional

CC(=O)O[C@H]1CC[C@]2(C)[C@H]3CC=C4[C@@H]5[C@@H](C)[C@H](C)CC[C@]5(C(=O)OCC(O)CO)CC[C@@]4(C)[C@]3(C)CC[C@H]2C1(C)C (stereo not given in full)
Activity (BGC-823 [1]): 29%
Activity (BGC-823 [2]): 4.5%
Activity (BGC-823 [3]): 7.91%
Activity (Mus musculus [4]): 20.03 g
Activity (Mus musculus [5]): 19.29 g
IC50 (HepG2): 27.5 µM
Activity (Mus musculus [6]): 19.26 g
Activity (BGC-823 [7]): 0.2%
fold change (FC) (BGC-823 [8]): 2.54
Activity (BGC-823 [9]): 92.7%
Activity (BGC-823 [10]): Active
Activity (BGC-823 [11]): Dose-dependent effect
Activity (Mus musculus [12]): 20.66 g
Activity (BGC-823 [13]): 6.5%
Activity (BGC-823 [14]): 96.13%
Activity (Mus musculus [15]): 20.13 g
Activity (BGC-823 [16]): Active
Activity (BGC-823 [17]): 13.63%
Activity (BGC-823 [18]): tde
Activity (Mus musculus [19]): 19.16 g
Activity (Mus musculus [20]): 19.61 g
IC50 (HT-29): 18.4 µM
IC50 (BGC-823 [21]): 15.7 µM
Activity (BGC-823 [22]): 2%
Activity (BGC-823 [23]): 19.4%
